# Reference: ChEMBL document CHEMBL4811272, “A new sulfated triterpene glycoside from the sea cucumber Colochirus quadrangularis, and evaluation of its antifungal, antitumor and immunomodulatory activities” (Bioorg Med Chem, 2021)
# Calls of active or inactive are those of the source. The calls are words filed in the database; no cut-off is given here.
# How the values were obtained:
# [1] = system: Candida albicans; test: Antifungal activity against Candida albicans ATCC 76615 by microplate reader assay; type: functional; details: ATTCC76615
# Outline: (§1)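 Broth microdilution read by optical density at 630 nm. MIC80 is the first well with about 80% less growth than the drug-free well. Each concentration was run in three replicate wells, and values are means of three independent experiments.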
# [2] = system: Bel-7402; test: Antitumor activity against human Bel-7402 cells implanted in BALB/c-nu mouse assessed as T/C ratio at 5 mg/kg, IG administered everyday for 7 days relative to control; type: functional; details: time 7 day
# [3] = system: Bel-7402; test: Antitumor activity against human Bel-7402 cells implanted in BALB/c-nu mouse assessed as T/C ratio at 100 mg/kg, IG administered everyday for 7 days relative to control; type: functional; details: time 7 day
# [4] = system: CCRF S-180; test: Antitumor activity against mouse S-180 cells implanted in KM mouse assessed as tumor growth inhibition at 0.5 mg/kg, IG administered everyday for 7 days relative to control; type: functional; details: CCRF S-180, po, 168 h, time 7 day, read-out: TGI
# Outline: (§2)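 S-180 or H22 cells, about 2.5 × 10⁶ per mouse, injected s.c. in the right axilla of wild-type KM mice. Randomized after 24 h and dosed intragastrically for 7 days; sacrificed 24 h after the last dose. TGI = (W_C − W_T)/W_C × 100% from average tumor weight. n = 8; one-way ANOVA vs vehicle.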
# [5] = system: H22; test: Antitumor activity against mouse H22 cells implanted in KM mouse assessed as tumor growth inhibition at 50 mg/kg, IG administered everyday for 7 days relative to control; type: functional; details: H22, po, 168 h, time 7 day, read-out: TGI; outline: as §2
# [6] = system: Pyricularia oryzae; test: Antifungal activity against Pyricularia oryzae P-2B by measuring minimum morphological deformation concentration; type: functional; details: read-out: MEC
# [7] = system: HCT-116; test: Induction of apoptosis in human HCT-116 cells assessed as increase in necrotic cells measured upto 2 times of IC50 concentration by annexin V staining based flow cytometry analysis; type: functional, cell-based
# Outline: (§3)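 HCT-116 cells treated with vehicle or three compound concentrations, collected, and stained with Annexin V-FITC and propidium iodide in the dark at 4 °C. Flow cytometry quadrants: Q4 live, Q3 early apoptotic, Q2 late apoptotic, Q1 necrotic. n = 3; ANOVA vs vehicle.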
# [8] = system: Mus musculus; test: Immunomodulatory activity in cyclophosphamide-immunosuppressed KM mouse assessed as improved in phagocytosis function in at 50 to 500 mg/kg, IG once daily measured after 14 days; type: functional, organism-based; details: dose 50-500 mg/kg, time 14.0 day
# Outline: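 KM mice dosed intragastrically once daily for 14 days at 5, 50 or 500 mg/kg; vehicle 0.5% CMC-Na. CTX 50 mg/kg i.p. on days 7, 9 and 11. 1 h after the last dose, 25% Indian ink given i.v. at 0.1 mL/10 g. Blood (20 µL) taken at 2 and 10 min, lysed in 2 mL water, OD 680 nm read. K and α calculated with body, liver and spleen weights. n = 8.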
# [9] = system: CCRF S-180; test: Antitumor activity against mouse S-180 cells implanted in KM mouse assessed as tumor growth inhibition at 50 mg/kg, IG administered everyday for 7 days relative to control; type: functional; details: CCRF S-180, po, 168 h, time 7 day, read-out: TGI; outline: as §2
# [10] = system: HCT-116; test: Induction of apoptosis in human HCT-116 cells assessed as increase in early apoptotic cells measured upto 2 times of IC50 concentration by annexin V staining based flow cytometry analysis; type: functional, cell-based; outline: as §3
# [11] = system: H22; test: Antitumor activity against mouse H22 cells implanted in KM mouse assessed as tumor growth inhibition at 5 mg/kg, IG administered everyday for 7 days relative to control; type: functional; details: H22, po, 168 h, time 7 day, read-out: TGI; outline: as §2
# [12] = system: CCRF S-180; test: Antitumor activity against mouse S-180 cells implanted in KM mouse assessed as tumor growth inhibition at 5 mg/kg, IG administered everyday for 7 days relative to control; type: functional; details: CCRF S-180, po, 168 h, time 7 day, read-out: TGI; outline: as §2
# [13] = system: Mus musculus; test: Immunomodulatory activity in cyclophosphamide-immunosuppressed KM mouse assessed as improved thymus index in at 50 to 500 mg/kg, IG once daily measured after 14 days; type: functional, organism-based; details: dose 50-500 mg/kg, time 14.0 day
# Outline: (§4)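 KM mice dosed intragastrically at 5, 50 or 500 mg/kg; vehicle 0.5% CMC-Na. After five doses, immunized i.p. with 0.2 mL 20% rabbit erythrocytes, and dosing continued for 8 days. CTX 30 mg/kg i.p. on days 2, 4 and 6 after immunization. 1 h after the last dose, spleen and thymus weighed; index in g/kg. n = 8.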
# [14] = system: Candida tropicalis; test: Antifungal activity against clinical strain Candida tropicalis by microplate reader assay; type: functional; outline: as §1
# [15] = system: HCT-116; test: Cytotoxicity against human HCT-116 cells assessed as reduction in cell viability by sulforhodamine B assay; type: functional, cell-based
# Outline: (§5)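 Cells were kept in RPMI-1640 with 10% FBS, 2 mM L-glutamine, 50 μM β-mercaptoethanol and penicillin/streptomycin, at 37 °C in 5% CO2. SRB assay used 100, 10, 1, 0.1 and 0.01 μM, each in triplicate. Percent inhibition was calculated against solvent control OD. IC50 came from Logit curve fitting and is the mean of three independent experiments.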
# [16] = system: MKN-28; test: Cytotoxicity against human MKN-28 cells assessed as reduction in cell viability by sulforhodamine B assay; type: functional, cell-based; outline: as §5
# [17] = system: A549; test: Cytotoxicity against human A549 cells assessed as reduction in cell viability by sulforhodamine B assay; type: functional, cell-based; outline: as §5
# [18] = system: Bel-7402; test: Antitumor activity against human Bel-7402 cells implanted in BALB/c-nu mouse assessed as tumor growth inhibition at 50 mg/kg, IG administered everyday for 7 days relative to control; type: functional; details: Bel-7402, po, 168 h, time 7 day, read-out: TGI
# [19] = system: SPC-A4; test: Cytotoxicity against human SPC-A4 cells assessed as reduction in cell viability by sulforhodamine B assay; type: functional, cell-based; outline: as §5
# [20] = system: Cryptococcus neoformans; test: Antifungal activity against Cryptococcus neoformans ATCC 32609 by microplate reader assay; type: functional; details: ATTCC32609; outline: as §1
# [21] = system: Bel-7402; test: Antitumor activity against human Bel-7402 cells implanted in BALB/c-nu mouse assessed as T/C ratio at 500 mg/kg, IG administered everyday for 7 days relative to control; type: functional; details: time 7 day
# [22] = system: Bel-7402; test: Antitumor activity against human Bel-7402 cells implanted in BALB/c-nu mouse assessed as tumor growth inhibition at 5 mg/kg, IG administered everyday for 7 days relative to control; type: functional; details: Bel-7402, po, 168 h, time 7 day, read-out: TGI
# [23] = system: Mus musculus; test: Immunomodulatory activity in cyclophosphamide-immunosuppressed KM mouse assessed as improved spleen index in at 50 to 500 mg/kg, IG once daily measured after 14 days; type: functional, organism-based; details: dose 50-500 mg/kg, time 14.0 day; outline: as §4
# [24] = system: Candida parapsilosis; test: Antifungal activity against clinical strain Candida parapsilosis by microplate reader assay; type: functional; details: Lodderomyces parapsilosis; outline: as §1
# [25] = system: Bel-7402; test: Antitumor activity against human Bel-7402 cells implanted in BALB/c-nu mouse assessed as tumor growth inhibition at 500 mg/kg, IG administered everyday for 7 days relative to control; type: functional; details: Bel-7402, po, 168 h, time 7 day, read-out: TGI
# [26] = system: HCT-116; test: Induction of apoptosis in human HCT-116 cells assessed as apoptosis associated morphological changes measured upto 2 times of IC50 concentration for 24 hrs by Hoechst staining method; type: functional, cell-based
# Outline: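 HCT-116 cells treated with vehicle or three compound concentrations, then stained with Hoechst 33258. Nuclei examined by inverted fluorescence microscopy at ×400 in five random fields. Apoptotic cells expressed as % of cells counted. n = 3; ANOVA vs vehicle.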
# [27] = Inhibition of angiogenesis in human HMEC-1 cells assessed as tube formation by matrigel-based assay; type: functional, cell-based
# Outline: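 HMEC-1 cells seeded onto solidified Matrigel and exposed to compound, then cultured. Total tube length measured and used to calculate IC50. Three independent experiments.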
smiles,measurement,setting,value
C=C(C)CCC[C@]1(C)OC(=O)[C@]23CC[C@@H]4C(=CCC5C(C)(C)[C@@H](O[C@@H]6OC[C@@H](OS(=O)(=O)[O-])[C@H](O)[C@H]6O[C@@H]6O[C@H](C)[C@@H](O[C@@H]7OC[C@@H](O)[C@H](O[C@@H]8O[C@H](CO)[C@@H](O)[C@H](OC)[C@H]8O)[C@H]7O)[C@H](O)[C@H]6O)CC[C@@]54C)[C@]2(C)C[C@H](OC(C)=O)[C@@H]31.[Na+] (some centres not stated),MIC80,[1],4 µg/mL
same,T/C,[2],45%
same,T/C,[3],20%
same,inhibition in vivo at 0.5 mg/kg,[4],21.6%
same,inhibition in vivo at 50 mg/kg,[5],43.3%
same,minimal effective concentration,[6],≤ 16 µg/mL
same,Activity,[7],Active
same,Activity,[8],Active
same,inhibition in vivo at 50 mg/kg,[9],55.5%
same,Activity,[10],Active
same,inhibition in vivo at 5 mg/kg,[11],40.1%
same,inhibition in vivo at 5 mg/kg,[12],44.2%
same,Activity,[13],Active
same,MIC80,[14],8 µg/mL
same,IC50,[15],1360 nM
same,IC50,[16],1830 nM
same,IC50,[17],1270 nM
same,inhibition in vivo at 50 mg/kg,[18],58.2%
same,IC50,[19],1500 nM
same,MIC80,[20],16 µg/mL
same,T/C,[21],32%
same,inhibition in vivo at 5 mg/kg,[22],50.1%
same,Activity,[23],Active
same,MIC80,[24],4 µg/mL
same,inhibition in vivo at 500 mg/kg,[25],58.6%
same,Activity,[26],Active
same,IC50,[27],60 nM
